T cruzi repl = T. cruzi replication inhibition. AID 1885. 1.4% of 300,000 active. T. cruzi beta-gal in NIH3T3, luminescence, 90 h. inhibition, % (concentration not given with the values);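 active = mean inhibition across valid replicates above about 55%, limit read from the data; inconclusive = mean below that limit but half or more replicates reach it; inactive = mean below it, under half of replicates reach it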;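 also: signal also drops with host cell toxicity which is not excluded here; 0% = plate median of DMSO wells and 100% = zero luminescence signal; higher percent means less beta-gal luminescence so fewer parasites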
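System: NIH/3T3 fibroblasts plus reporter T. cruzi. Medium: DMEM plus 2% FBS. Probe or stimulus: 5000 reporter trypomastigotes per well. Compound: single 50 nL compound addition per well in DMSO. Incubation: co-culture of at least 90 h after 3 h attachment. Detection: GalScreen β-gal luminescence, detergent lysis, 60 min. Evaluation: parasite load inhibition, %.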
AI-2 QS mod = Vibrio harveyi AI-2 quorum sensing modulation; Vibrio harveyi JMH597 AI-2 luminescence/OD600 ratio, 9 h; stronger effect = lower value; strain lacks LuxN and CqsS sensors; 0 = neutral-control median; activity change, % at 7.5 µM; 0.4% of 300,000 active; AID 2094; in the data active = activity change below about -75%, passing the limit was not always enough; inconclusive = no clear call, values can overlap the other calls;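 also: luminescence divided by OD600 gain over 9 h not by final OD600 alone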
ARNT TACC3 PPI = disruptors of human ARNT/TACC3 interaction; 0.66% of 390,000 active; AID 623870; AlphaScreen His-ARNT PAS-B/GST-TACC3 binding, luminescence; TACC3 fragment carries E629A point mutation; Q9Y6A5; inhibition, % at 9.99 µM;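 active = mean inhibition of replicates at least 50% and at least half of replicates each reaching 50%; inconclusive = half or more replicates reach 50% but mean below 50%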;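 also: 0% = complete ARNT plus TACC3 wells and 100% = ARNT alone without TACC3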
HIF activator = HIF pathway transcriptional activation; activation, % at 7.5 µM (by protocol); U2OS HRE-luciferase reporter, luminescence; normalized: DMSO 0%, desferrioxamine 100%; 0.32% of 300,000 active;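 active = mean activation of at least 10% of the iron chelator positive control signal, with at least half of replicates also reaching 10%; inconclusive = mean and replicate majority disagree about reaching 10%; inactive = mean and most replicates under 10%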
Starred values were filed as active, the others as inactive; ? = inconclusive; · = no result given. A selection: hits, their analogues and other compounds. The true share with any hit is near 2%.

SMILES	T cruzi repl	AI-2 QS mod	ARNT TACC3 PPI	HIF activator
O=C(C[C@H]1CC[C@@H](NC(=O)C2CCC2)[C@@H](CO)O1)NCC1CC1	·	·	-6	·
COc1cc(NCc2ccccc2)c2ncn(C(C)C)c2c1	·	·	14	·
CC(C)NC(=O)Nc1ccc2c(c1)CC(=O)N([C@@H](C)CO)C[C@H](C)[C@@H](CN(C)C(=O)Nc1ccc(C(F)(F)F)cc1)O2	·	·	-2	·
COc1cc(C(=O)NNC(=S)NC(=O)c2ccc(Cl)cc2)cc(OC)c1OC	70*	17	6	0
COc1ccc(CNCCc2ccc(Cl)cc2)cc1OCc1ccccc1	70*	25	7	-1
C/C(Cn1nc([N+](=O)[O-])cc1C)=N\NC(=O)c1cccc(Br)c1	6	12	5	0
CCOC(=O)c1c(-c2ccccc2)csc1NC(=O)c1nn(CC)cc1Br	63*	8	·	0
CO[C@H]1CC[C@H]2CCN(C)C(=O)CCCN(C)C(=O)c3cccc(C#N)c3OC[C@H]1O2	·	·	-4	·
O=[N+]([O-])c1ccc(S(=O)(=O)N2CCN(Cc3c[nH]c4ccccc34)CC2)cc1	74*	32	·	0
O=C(O)c1ccnc(C(=O)O)c1	-10	18	57*	0
COc1ccc(C2c3c(oc4ccccc4c3=O)C(=O)N2Cc2ccncc2)cc1OC (stereo not given)	-6	30	·	0
CC(=O)NCCC(=O)Nc1sc2c(c1-c1nc3ccccc3[nH]1)CCCC2	-2	12	1	0
Cc1cc(C)c(-c2csc(NC(=O)c3cc([N+](=O)[O-])ccc3N3CCOCC3)n2)c(C)c1	66*	23	5	0
CCC(=O)Nc1ccc2c(c1)OC[C@H](C)N(CCc1ccccc1)C[C@@H](C)[C@@H](OC)CN(C)C2=O	·	·	-2	·
Cc1ccc(S(=O)(=O)Nc2ccc3c(c2)C(=O)N([C@@H](C)CO)C[C@H](C)[C@@H](CN(C)C(=O)C2CCCCC2)OCCCC[C@@H](C)O3)cc1	·	·	-9	·
C[C@H](CO)N1C[C@H](C)[C@H](CN(C)S(=O)(=O)c2ccc(F)cc2)Oc2ccc(NC(=O)CCC(F)(F)F)cc2CC1=O	·	·	-4	·
O=[N+]([O-])c1ccc(-c2ccn[nH]2)o1	68*	-129*	-1	0
C[C@H](CO)N1C[C@H](C)[C@H](CN(C)C(=O)Nc2ccc3c(c2)OCO3)Oc2ccc(NS(C)(=O)=O)cc2C1=O	·	·	-12	·
CS(=O)(=O)Nc1ccc2c(c1)[C@H]1C[C@@H](CC(=O)N3CCCCC3)O[C@H](CO)[C@H]1O2	·	·	-11	·
Cc1cc(C(=O)OCC(=O)Nc2c(Cl)cccc2Cl)c(C)o1	·	·	-1	·
CC=Cc1ccc2n(c1=O)C[C@@H]1[C@@H](CO)[C@H](C(=O)NC3CCC3)[C@H]2N1S(=O)(=O)c1cn(C)cn1 (mixture of isomers)	·	·	5	·
Cc1noc(C)c1S(=O)(=O)N(C)C[C@H]1Oc2ccc(NS(=O)(=O)c3cccs3)cc2CC(=O)N([C@H](C)CO)C[C@@H]1C	·	·	7	·
Cc1ccc(CSc2nnc(NC(=O)Cn3cnc4ccccc4c3=O)s2)cc1	12	-16	-9	0
CC(C)Nc1nc(NC(C)C)nc(N(C#N)CCOc2ccc(Cl)cc2Cl)n1	73*	13	-1	-1
COc1ccc(OC)c2[nH]c(=O)c(CCNS(=O)(=O)c3ccc(Cl)cc3)cc12	19	1	48*	0
SMILES	T cruzi repl	AI-2 QS mod	ARNT TACC3 PPI	HIF activator
COc1ccc(C2C(=O)c3ccccc3C2=O)cc1	-3	9	-3	0
Oc1c(Cl)cc(Cl)c(Cl)c1CN1CCOCC1	·	·	-3	·
Cc1ccc(C(=O)N/N=C/c2ccc([N+](=O)[O-])s2)cc1	58*	51	24	-2
Cc1noc(C)c1S(=O)(=O)Nc1ccc2c(c1)C(=O)N([C@H](C)CO)C[C@@H](C)[C@H](CN(C)S(=O)(=O)c1ccc(Cl)cc1)O2	·	·	-16	·
CC1CCC(C(C)C)C(OC(=O)COC(=O)c2cc(O)ccc2N)C1 (stereo not given)	70*	21	-11	-1
Cc1ccc(Nc2cc(C)nn2-c2nc(C)cc(=O)[nH]2)cc1	56*	-160*	63*	216*
COCC#Cc1cnc2c(c1)C(=O)N([C@@H](C)CO)C[C@H](C)[C@H](CN(C)C(=O)NC1CCCC1)O2	·	·	0	·
C/C(Cn1nnc([N+](=O)[O-])n1)=N\NC(=O)c1ccncc1	57*	15	3	1
CN1CCN(CCC(=O)N/N=C/c2cc([N+](=O)[O-])ccc2O)CC1	2	26	75*	0
COc1ccc(NC(=O)c2ccc(C(=O)Nc3ccc(OC)cc3OC)cc2)c(OC)c1	2	-8	-5	0
Nc1ccc(Br)c2cccnc12	-17	-6	49*	0
CCn1c(N2CCC(Cc3ccccc3)CC2)nc2c1c(=O)[nH]c(=O)n2C	7	26	6	17*
COc1ccc(S(=O)(=O)Nc2nnc(C)s2)cc1	0	37	-2	0
C/C=C/c1ccc(OCC(O)CNCCc2ccc(OC)cc2)c(OC)c1 (stereo not given)	26	13	-2	-1
CN1CCN(CC(O)COC(c2ccccc2)c2ccccc2)CC1 (stereo not given)	61*	24	·	0
CC(C)NC(=O)N[C@@H]1C=C[C@H](CC(=O)NCCCN(C)C)O[C@H]1CO	·	·	-1	·
COc1ccc(-c2nnc(NC(=O)c3ccc(S(=O)(=O)N4CCc5ccccc5C4)cc3)o2)cc1	73*	31	·	-19
O=c1[nH][nH]cc1C=Nc1cc(Cl)ccc1O	14	32	49*	0
CN1C(=O)N(C)C2(c3ccccc3)NC(=O)NC12c1ccccc1 (stereo not given)	-9	15	21	0
C[C@@H]1CN([C@@H](C)CO)C(=O)Cc2cc(NC(=O)Nc3ccccc3)ccc2O[C@H]1CN(C)Cc1ccc(C(=O)O)cc1	·	·	-3	·
C=CCn1c(SCCN2C(=O)c3ccccc3C2=O)nc2scc(-c3ccc(F)cc3)c2c1=O	·	·	55*	·
COc1ccc(NC(=O)CN(C)C(=O)/C=C/c2cn(-c3ccccc3)nc2-c2ccc(C)cc2)cc1	72*	-4	0	-13
CCC(=O)N(C)C[C@@H]1Oc2cc(C#Cc3ccccn3)ccc2S(=O)(=O)N([C@@H](C)CO)C[C@H]1C	·	·	-4	·

Bioassay records: PubChem BioAssay, Broad Institute
